In paper PMC2837366 (Molecular cancer therapeutics, 2010):
Values belong to the compound of their own block, whether it stands above or below them.

Assays:
[1] = test system: PtdIns-3-K/PDPK1/Akt signaling in PC-3 prostate cells; assay: Reverse phase protein array in PC-3 cells; assay type: cell-based, human; details: 0.1 µM, 16 hours, RPPA
In short: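 PC-3 cells were held in serum-free medium for 8 hr. They were then exposed for 16 hr to test compound at 0.1–10 µM, to wortmannin, or to DMSO vehicle. Lysate protein was analysed by quantitative reverse phase protein array with 74 validated PtdIns-3-K/Akt/PDPK1 pathway antibodies. Values are means of 3 determinations, expressed relative to DMSO control.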

PH domain of PDPK1 = target: T1, PH domain of PDPK1 (Homo sapiens, UniProt O15530); assay: SPR competitive binding assay, displacement from PtdIns; details: for binding to the PH domain of PDKP1: at concentrations up to 50 µM
T1 sequence (O15530 459-550 limits assumed): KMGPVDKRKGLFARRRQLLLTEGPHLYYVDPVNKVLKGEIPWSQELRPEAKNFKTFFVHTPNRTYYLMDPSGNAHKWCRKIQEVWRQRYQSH
In short: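 Binding was measured by SPR on a Biacore 2000 with streptavidin chips carrying biotin-labelled PtdIns(3,4,5)P₃ liposomes. Expressed recombinant human PDPK1 PH domain was competed with increasing test compound concentrations. Ki was the concentration displacing 50% of the PH domain bound to the liposomes without drug. Values are means of 4 determinations.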

PH domain of Akt2 = target: T2, PH domain of Akt2 (Homo sapiens, UniProt P31751); assay: SPR competitive binding assay, displacement from PtdIns
T2 sequence (P31751 5-108 limits assumed): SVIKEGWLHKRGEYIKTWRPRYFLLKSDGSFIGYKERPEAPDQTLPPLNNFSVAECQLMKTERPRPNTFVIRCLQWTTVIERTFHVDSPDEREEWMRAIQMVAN

[2] = test system: BxPC-3 pancreatic, MCF-7 breast or A-549 NSCL cancer xenografts; assay: Antitumor activity, effect of the carbon chain length; assay type: in vivo, mouse; details: 200 mg/kg oral gavage twice a day for 10 days; BxPC-3, MCF-7, A-549 xenografts
In short: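 Female scid mice received about 10⁷ log-phase cells in 0.2 ml PBS subcutaneously in the flank. MCF-7 cells were given in Matrigel, with a 60-day 17-β-estradiol pellet implanted the day before. Mice were stratified into groups of 8 with similar mean tumor volumes. Test compound was given orally in 0.1 ml sesame seed oil; controls received vehicle. Calipers were read twice weekly, with volume = d_short² × d_long ÷ 2. Growth rate over the dosing period was compared with control by Student's t-test. T/C is the treated growth rate as a percent of control.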

[3] = SPR displacement assay, in words

Structure (SMILES): COC[C@H]1OC(=O)c2coc3c2[C@@]1(C)C1=C(C3=O)[C@@H]2CCC(=O)[C@@]2(C)C[C@H]1OC(C)=O [wortmannin, reference compound]
phospho-Ser241-PDPK1 [1]: reduction
phospho-Ser473-Akt [1]: completely inhibited
phospho-Ser657-protein kinase C (PKC) [1]: decreased
phospho-Thr308-Akt [1]: reduction
total SGK1 [1]: decreased

binding to the PH domain of PDPK1 (PH domain of PDPK1; [3]): showed binding
Structure (SMILES): CCCCCCCCCCCCCCc1ccc(S(=O)(=O)Nc2nncs2)cc1 [C-14]
binding to the PH domain of Akt (PH domain of Akt2; [3]): lower, although still appreciable, binding

Structure (SMILES): CCCCc1ccc(S(=O)(=O)Nc2nncs2)cc1 [C-4]
antitumor activity (tumor growth rate) [2]: very little activity

binding to the PH domain of PDKP1 (PH domain of PDPK1): None of these compounds bound
binding to the PH domain of Akt (PH domain of Akt2; at concentrations up to 50 µM): None of these compounds bound
Structure (SMILES): CCCCCCCCCCCCCCCCCCOP(=O)([O-])OC1CC[N+](C)(C)CC1 [perifosine]

Structure (SMILES): CCCCCCCCc1ccc(S(=O)(=O)Nc2nncs2)cc1 [C-8]
antitumor activity (tumor growth rate) [2]: less activity

Structure (SMILES): CCCCCCCCCCCCCCCCCCc1ccc(S(=O)(=O)Nc2nncs2)cc1 [C-18]
binding to the PH domain of Akt (PH domain of Akt2; [3]): lower, although still appreciable, binding

binding to the PH domain of Akt (PH domain of Akt2; [3]): bound very weakly
Structure (SMILES): NC1(c2ccc(-c3nc4ccn5c(=O)[nH]nc5c4cc3-c3ccccc3)cc2)CCC1 [MK-2206]

binding to the PH domain of PDKP1 (PH domain of PDPK1): None of these compounds bound
binding to the PH domain of Akt (PH domain of Akt2; at concentrations up to 50 µM): None of these compounds bound
Structure (SMILES): CN1N=C(N)c2cn([C@@H]3O[C@H](COP(=O)(O)O)[C@@H](O)[C@H]3O)c3ncnc1c23 [triciribine]

binding to the PH domain of PDKP1 (PH domain of PDPK1): None of these compounds bound
binding to the PH domain of Akt (PH domain of Akt2; at concentrations up to 50 µM): None of these compounds bound
Structure (SMILES): CCCCCCCCCCCCCCCCCCOCC(COP(=O)([O-])OCC[N+](C)(C)C)OC (stereo not shown) [edelfosine]

Structure (SMILES): CCCCCCc1ccc(S(=O)(=O)Nc2nncs2)cc1 [C-6]
antitumor activity (tumor growth rate) [2]: very little activity

Structure (SMILES): CCCCCCCCCCCCCCCCc1ccc(S(=O)(=O)Nc2nncs2)cc1 [C-16]
binding to the PH domain of Akt (PH domain of Akt2; [3]): lower, although still appreciable, binding
